Results taken from ChEMBL document CHEMBL2331476, “A novel semisynthetic flavonoid 7-O-galloyltaxifolin upregulates heme oxygenase-1 in RAW264.7 cells via MAPK/Nrf2 pathway” (J Med Chem, 2013).
Active and inactive are the calls of the source. The calls are words filed in the database; no cut-off is given here.

Experiments:
[1] = molecular target: T1, Mitogen-activated protein kinase 9/10 (Mus musculus) (UniProt Q9WTU6+Q61831); assay: Activation of JNK2/3 in mouse RAW264.7 cells assessed as phosphorylation at 50 uM after 30 mins to 4 hrs by Western blotting analysis; type: cell-based; settings: TDE = time-dependent effect
T1 sequence (Q61831 whole entry, looked up): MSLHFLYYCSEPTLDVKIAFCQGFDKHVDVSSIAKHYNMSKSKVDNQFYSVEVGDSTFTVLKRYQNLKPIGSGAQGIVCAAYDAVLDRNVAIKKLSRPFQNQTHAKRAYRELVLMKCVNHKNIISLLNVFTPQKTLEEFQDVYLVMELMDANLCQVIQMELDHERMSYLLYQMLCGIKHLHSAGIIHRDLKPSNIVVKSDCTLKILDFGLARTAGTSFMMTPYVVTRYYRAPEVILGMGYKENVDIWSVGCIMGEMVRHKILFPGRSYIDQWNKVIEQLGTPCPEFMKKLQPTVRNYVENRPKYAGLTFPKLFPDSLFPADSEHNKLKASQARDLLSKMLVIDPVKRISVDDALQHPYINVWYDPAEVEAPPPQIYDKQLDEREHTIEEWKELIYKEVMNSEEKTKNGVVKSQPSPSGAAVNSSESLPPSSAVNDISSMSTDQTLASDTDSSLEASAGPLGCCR
T1 sequence (Q9WTU6 whole entry, looked up): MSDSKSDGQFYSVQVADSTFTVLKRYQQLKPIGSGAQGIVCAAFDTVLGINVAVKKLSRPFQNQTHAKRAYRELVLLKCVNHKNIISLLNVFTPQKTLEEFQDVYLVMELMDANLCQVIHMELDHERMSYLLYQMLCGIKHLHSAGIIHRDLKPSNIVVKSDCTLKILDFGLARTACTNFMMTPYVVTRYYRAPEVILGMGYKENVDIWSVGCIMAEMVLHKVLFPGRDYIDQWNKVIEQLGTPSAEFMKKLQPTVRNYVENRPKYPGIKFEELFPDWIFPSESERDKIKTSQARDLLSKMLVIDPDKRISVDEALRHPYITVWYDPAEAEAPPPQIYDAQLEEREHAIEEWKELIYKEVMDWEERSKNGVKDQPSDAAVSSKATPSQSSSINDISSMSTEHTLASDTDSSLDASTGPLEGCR
Method in brief: (§1)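 Serum-starved RAW264.7 cells exposed in serum-free medium for 30 min to 4 h; 5 μM anisomycin for 30 min as positive control. Whole-cell lysates (30 μg/lane) blotted for JNKs dually phosphorylated at Thr183/Tyr185 and total JNKs, chemiluminescent detection.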

[2] = test system: RAW264.7; assay: Drug metabolism in mouse RAW264.7 cells assessed as 7-O-galloylquercetin level at 50 uM after 6 hrs by HPLC/ESI-QqTOF/MS analysis; type: ADME, cell-based; settings: raw264.7, 6 h
Method in brief: (§2)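 Cells given 50 μM for up to 6 h, then scraped, washed twice in PBS and sonicated in methanol with 5% acetic acid. Supernatant analysed by UPLC on a phenyl column (water/1% acetic acid/methanol to methanol gradient, 35 °C) with negative ESI-QqTOF MS. Contents expressed as nmol per 10⁶ cells.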

[3] = molecular target: T2, Nuclear factor erythroid 2-related factor 2 (Mus musculus) (UniProt Q60795); assay: Activation of Nrf2 in mouse RAW264.7 cells assessed as upregulation of Hmox1 gene expression at 50 uM after 6 hrs by real-time PCR analysis relative to GAPDH mRNA expression; type: cell-based
T2 sequence (whole entry): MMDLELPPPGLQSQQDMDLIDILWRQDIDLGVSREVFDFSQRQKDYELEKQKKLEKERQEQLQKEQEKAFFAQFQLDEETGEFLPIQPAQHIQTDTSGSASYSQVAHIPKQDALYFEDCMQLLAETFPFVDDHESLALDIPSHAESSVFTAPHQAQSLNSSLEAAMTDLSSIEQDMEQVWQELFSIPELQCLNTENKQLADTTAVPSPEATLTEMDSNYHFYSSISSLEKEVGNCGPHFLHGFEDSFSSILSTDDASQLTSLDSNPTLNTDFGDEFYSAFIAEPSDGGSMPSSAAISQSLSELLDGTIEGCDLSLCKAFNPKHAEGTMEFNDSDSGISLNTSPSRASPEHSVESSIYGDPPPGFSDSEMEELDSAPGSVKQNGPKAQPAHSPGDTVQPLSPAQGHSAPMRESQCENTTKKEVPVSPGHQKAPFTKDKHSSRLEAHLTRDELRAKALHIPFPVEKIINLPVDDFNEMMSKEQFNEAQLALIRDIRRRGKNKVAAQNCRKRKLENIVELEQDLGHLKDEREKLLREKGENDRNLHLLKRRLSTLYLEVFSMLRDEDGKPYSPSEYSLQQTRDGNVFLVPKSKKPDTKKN
Method in brief: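 Serum-starved RAW264.7 cells were exposed for 6 h in serum-free medium against a 0.1% DMSO control. Total RNA (2 μg) was reverse-transcribed, then TaqMan qPCR run for Hmox1 and Gapdh over 40 cycles. Crossing points were taken by second-derivative maximum, and fold change calculated by the 2^−ΔΔCT method normalized to Gapdh. Mean ± SD of three experiments.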

[4] = molecular target: Mitogen-activated protein kinase 8 (Mus musculus) (UniProt Q91Y86); assay: Activation of JNK1 in mouse RAW264.7 cells assessed as phosphorylation at Thr183/Tyr185 at 50 uM after 30 mins by Western blotting analysis; type: cell-based; method in brief: as §1
Mitogen-activated protein kinase 8 (Mus musculus), sequence (Q91Y86 whole entry): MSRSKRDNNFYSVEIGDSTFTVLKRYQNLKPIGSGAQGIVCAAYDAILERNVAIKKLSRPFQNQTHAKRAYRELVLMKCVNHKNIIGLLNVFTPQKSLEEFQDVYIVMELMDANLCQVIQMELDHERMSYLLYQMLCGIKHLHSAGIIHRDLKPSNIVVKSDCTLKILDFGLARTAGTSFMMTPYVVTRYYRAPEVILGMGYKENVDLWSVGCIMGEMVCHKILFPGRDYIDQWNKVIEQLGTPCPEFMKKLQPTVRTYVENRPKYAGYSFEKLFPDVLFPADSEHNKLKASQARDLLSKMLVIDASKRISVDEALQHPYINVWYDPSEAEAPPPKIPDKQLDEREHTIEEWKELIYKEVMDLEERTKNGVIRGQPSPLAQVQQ

[5] = molecular target: T2, Nuclear factor erythroid 2-related factor 2 (Mus musculus); assay: Activation of Nrf2 in mouse RAW264.7 cells assessed as upregulation of HO1 protein expression at 10 to 50 uM after 6 hrs by Western blotting analysis; type: cell-based
Method in brief: (§3)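 HO-1 protein in whole-cell lysates (20 μg/lane) of serum-starved RAW264.7 cells after 6 h at 10-50 μM or 50 μM for 1-6 h in serum-free medium, 0.1% DMSO control. Chemiluminescent Western blot; HO-1 densitometry normalized to actin, mean of three experiments.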

[6] = test system: RAW264.7; assay: Induction of ROS generation in mouse RAW264.7 cells at 25 uM after 2 hrs by flow cytometric analysis; type: functional
Method in brief: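 Serum-starved RAW264.7 cells treated 2 h at 10-50 μM; 100 μM TBHP for 30 min as positive control. Medium replaced, cells loaded with 10 μM carboxy-H₂DCFDA for 15 min at 37 °C. Flow cytometry (488 nm excitation, 525 nm emission, 10,000 events) gave percentage of cells with raised ROS; mean ± SD of three experiments.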

[7] = molecular target: Mitogen-activated protein kinase 1 (Mus musculus) (UniProt P63085); assay: Activation of ERK2 in mouse RAW264.7 cells assessed as phosphorylation at Thr185/Tyr187 at 50 uM after 30 mins by Western blotting analysis; type: cell-based
Mitogen-activated protein kinase 1 (Mus musculus), sequence (P63085 whole entry): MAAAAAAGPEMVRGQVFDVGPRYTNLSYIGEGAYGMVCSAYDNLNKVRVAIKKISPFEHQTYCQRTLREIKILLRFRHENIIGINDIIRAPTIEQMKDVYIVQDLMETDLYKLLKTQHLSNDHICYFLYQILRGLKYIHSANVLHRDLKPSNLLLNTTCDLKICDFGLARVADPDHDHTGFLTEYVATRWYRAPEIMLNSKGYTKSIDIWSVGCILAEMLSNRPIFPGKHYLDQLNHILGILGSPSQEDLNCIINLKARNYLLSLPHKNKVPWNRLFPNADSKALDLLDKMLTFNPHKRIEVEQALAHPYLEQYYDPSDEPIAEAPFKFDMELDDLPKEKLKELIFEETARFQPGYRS
Method in brief: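 RAW264.7 cells (passage 5-25) seeded at 1 × 10⁵ cells/cm², serum-starved overnight, then exposed in serum-free medium for 30 min to 3 h; 0.1% DMSO vehicle; 75 ng/mL EGF for 30 min as positive control. Whole-cell lysates (20 μg/lane) on 10% SDS-PAGE, blotted for phospho-ERK1 (Thr202/Tyr204), phospho-ERK2 (Thr185/Tyr187) and total ERK1/2, chemiluminescent detection.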

[8] = molecular target: T2, Nuclear factor erythroid 2-related factor 2 (Mus musculus); assay: Activation of Nrf2 in mouse RAW264.7 cells assessed as upregulation of HO1 protein expression at 50 uM after 6 hrs by Western blotting analysis relative to untreated control; type: cell-based; method in brief: as §3
[9] = molecular target: MAP kinase p38 (Homo sapiens) (UniProt O15264+Q15759+Q16539+P53778); assay: Activation of p38MAPK in mouse RAW264.7 cells assessed as phosphorylation at Thr180/Tyr182 at 50 uM after 1 hr by Western blotting analysis; type: cell-based
Method in brief: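 p38 phosphorylation at Thr180/Tyr182 and total p38 probed in whole-cell lysates (35 μg/lane) of serum-starved RAW264.7 cells treated for 30 min to 4 h in serum-free medium. Positive controls were 5 μM anisomycin or 75 ng/mL EGF for 30 min. Chemiluminescent Western detection.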

[10] = molecular target: T2, Nuclear factor erythroid 2-related factor 2 (Mus musculus); assay: Activation of Nrf2 in mouse RAW264.7 cells assessed as cytosolic accumulation at 25 uM after 3 hrs by Western blotting analysis; type: cell-based
Method in brief: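 Serum-starved RAW264.7 cells treated 30 min to 3 h (10-50 μM for 3 h, or 50 μM time course); 0.1% DMSO control, 50 μM quercetin positive control. Cytosolic fraction from hypotonic HEPES pH 7.9 buffer with 0.1% NP-40; nuclear fraction by 420 mM NaCl extraction. 30 μg/lane blotted for Nrf2 and actin; Nrf2/actin densitometry, mean of three experiments.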

[11] = test system: RAW264.7; assay: Drug uptake in mouse RAW264.7 cells at 50 uM after 10 mins; type: ADME, cell-based; settings: raw264.7, 10 min; method in brief: as §2
[12] = molecular target: T1, Mitogen-activated protein kinase 9/10 (Mus musculus); assay: Activation of JNK2/3 in mouse RAW264.7 cells assessed as phosphorylation at 50 uM after 30 mins by Western blotting analysis; type: cell-based; method in brief: as §1
[13] = test system: RAW264.7; assay: Cytotoxicity against mouse RAW264.7 cells assessed as decreased cell viability at 50 uM after 6 hrs by MTT assay; type: cell-based; settings: raw264.7, 6 h
Method in brief: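 Serum-starved RAW264.7 cells exposed 6 h at 10 or 50 μM; 0.1% DMSO control (100% viability), 1.5% Triton X-100 positive control. Cells washed and incubated 2 h at 37 °C with 0.5 mg/mL MTT in serum-free medium. Formazan dissolved in DMSO, A540 read, viability relative to DMSO-treated cells.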

Activity [1]: tde | Drug metabolism [2]: Active | fold change (FC) [3]: 13.4 | Activity [4]: Active | Activity [5]: Dose-dependent effect | Activity [7]: Active | fold change (FC) [8]: 2.5 | Activity [9]: Active | Activity [10]: Active | Drug uptake [11]: 85% | Activity [12]: Active
SMILES: O=C(Oc1cc(O)c2c(c1)O[C@H](c1ccc(O)c(O)c1)[C@@H](O)C2=O)c1cc(O)c(O)c(O)c1
Activity [6]: 19% | Activity [13]: 72%
